We go through eight compounds from ChEMBL document CHEMBL3351592, “Marine spongian sesquiterpene phenols, dictyoceratin-C and smenospondiol, display hypoxia-selective growth inhibition against cancer cells” (2014).

Structures are written as SMILES. Active and inactive are the calls of the source. The calls are words filed in the database; no cut-off is given here.

As usually defined, the inhibition is the share of the control response that was lost under treatment.

For assay [1], the system named is DU-145. Description: Antiproliferative activity against human DU145 cells assessed as growth inhibition under hypoxic condition at 1 to 30 uM after 24 hrs by MTT assay. Type of assay: functional, cell-based. In general terms: Formazan colour is commonly taken as a measure of viable cells.
Assay [2] relates to DU-145. Description: Inhibition of hypoxia-induced of VEGF production in human DU145 cells at 10 to 30 uM after 24 hrs by Western blotting analysis. Type of assay: functional, cell-based. Put shortly: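 DU145 cells at 40% confluence pre-incubated 12 h normoxic or hypoxic (1% O2), then treated 24 h. Medium incubated 12 h at 4 °C with anti-VEGF antibody, then with protein G agarose for 2 h at 4 °C. Beads washed 4 times in lysis buffer and boiled 5 min in SDS sample buffer. Run on SDS-PAGE, Western blotted, ECL detection.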
On the technique in general: Immunoblotting shows a protein as a band on a membrane.

The test system of assay [3] is DU-145. The assay is described as follows: Inhibition of hypoxia-induced accumulation of HIF-1alpha in human DU145 cells at 10 to 30 uM after 24 hrs by Western blotting analysis. It counts as functional, cell-based. The method in brief: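 DU145 cells at 40% confluence pre-incubated 12 h normoxic (5% CO2, 37 °C) or hypoxic (94% N2, 5% CO2, 1% O2). Then treated 24 h under the same condition. Cells rinsed in ice-cold PBS and lysed in Tris-HCl pH 7.5 buffer with EDTA, PMSF, NaF, vanadate, SDS and protease/phosphatase inhibitors. Lysates run on SDS-PAGE and blotted with anti-HIF-1α and anti-β-actin. ECL detection.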

For assay [4], the system named is DU-145. The assay is described as follows: Antiproliferative activity against human DU145 cells assessed as growth inhibition under hypoxic condition after 24 hrs by MTT assay. Type of assay: functional, cell-based. Put shortly:
(§1)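 DU145 cells in RPMI 1640 with 10% heat-inactivated FBS, seeded at 1×10^4 cells/well, settled 4 h at 37 °C in 5% CO2. Then held 12 h either normoxic or hypoxic (94% N2, 5% CO2, 1% O2). Compound added and incubated a further 24 h under the same condition. Read by MTT; inhibition expressed as % of parallel negative controls. Mean ± SD of 3 experiments in triplicate.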

Assay [5] relates to DU-145. Description: Antiproliferative activity against human DU145 cells assessed as growth inhibition under hypoxic condition at 30 uM after 24 hrs by MTT assay. It counts as functional, cell-based. Put shortly:
as §1

Assay [6] concerns DU-145. The assay is described as follows: Antiproliferative activity against human DU145 cells assessed as growth inhibition under normoxic condition at 30 uM after 24 hrs by MTT assay. It counts as functional, cell-based. Put shortly: as §1
For assay [7], the system named is DU-145. The assay is described as follows: Antiproliferative activity against human DU145 cells assessed as maximal growth inhibition under hypoxic condition at 10 uM after 24 hrs by MTT assay. Type of assay: functional. The note with it: DU-145, 24 h. Put shortly: as §1

On to `C=C1CCC[C@H]2[C@](C)(CC3=C(O)C(=O)C=C(NCCc4ccccc4)C3=O)[C@@H](C)CC[C@@]12C`, for which, in the assay with DU-145 [1], the inhibition entry was “inactive”.
Take `CC1=CCC[C@H]2[C@@H](C)[C@@](C)(CC3=C(O)C(=O)C=C(N)C3=O)CC[C@]12C`: the inhibition result in the assay with DU-145 [2], in the assay with DU-145 [1] and in the assay with DU-145 [3] was “inactive” in each case.
With `C=C1CCC[C@H]2[C@](C)(Cc3cc(C(=O)OC)cc(O)c3O)[C@@H](C)CC[C@]12C`, the inhibition result in the assay on DU-145 [4] was “Dose-dependent effect”.
On to `C=C1CCC[C@H]2[C@](C)(Cc3cc(C(=O)OC)ccc3O)[C@@H](C)CC[C@]12C`, for which the inhibition entry in the assay on DU-145 [5], in the assay with DU-145 [2], with DU-145 [6] and in the assay with DU-145 [3] was “Active” each time. In addition, in the assay on DU-145 [7], the inhibition at 10 µM worked out at 43%. The inhibition entry in the assay on DU-145 [4] is “Dose-dependent effect”.
With `COC1=CC(=O)C(O)=C(C[C@@]2(C)CC[C@]3(C)C(C)=CCC[C@H]3[C@H]2C)C1=O`, the inhibition result with DU-145 [1] was “inactive”.
The same measure, in the same setting: the result for `C=C1CCC[C@H]2[C@](C)(CC3=C(O)C(=O)C=C(NCC(C)C)C3=O)[C@@H](C)CC[C@]12C` reads “inactive”; that for `C=C1CCC[C@H]2[C@](C)(CC3=C(O)C(=O)C=C(OC)C3=O)[C@@H](C)CC[C@]12C`, “inactive”.
Still for that read-out and setting: the result for `C=C1CCC[C@H]2[C@](C)(CC3=C(O)C(=O)C=C(NCC(C)C)C3=O)[C@@H](C)CC[C@@]12C` reads “inactive”.
